FAS-TE inh = inhibitors of human fatty acid synthase thioesterase domain | P49327 | inhibition, % at 15 µM | recombinant FAS-TE, OMFH fluorogenic substrate, fluorescence endpoint | actives 0.67% (n = 360,000);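 active = compounds whose normalised, plate-corrected inhibition of enzyme fluorescence in the single-dose primary screen is 50% or more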
SENP1 inh = inhibitors of human SENP1 SUMO protease catalytic domain | Q9P0U3 | recombinant SENP1 catalytic domain, CyPet-SUMO1-YPet FRET cleavage | inhibition, % at 10 µM | actives 0.21% (n = 360,000) | AID 624204;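 active = inhibition at least 30% at 10 µM, raw YFP signal under a set limit, fluorescence ratio 0.5 to 1.5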
Target sequence (Q9P0U3 419-644 limits assumed): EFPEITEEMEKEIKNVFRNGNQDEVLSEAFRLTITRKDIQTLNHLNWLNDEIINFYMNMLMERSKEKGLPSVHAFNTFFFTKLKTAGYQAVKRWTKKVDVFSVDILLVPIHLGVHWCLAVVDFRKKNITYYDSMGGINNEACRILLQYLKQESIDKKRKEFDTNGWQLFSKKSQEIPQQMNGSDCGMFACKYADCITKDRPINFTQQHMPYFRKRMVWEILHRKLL
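System: Recombinant human SENP1 catalytic domain, His6-tagged | Incubation: Enzyme reaction for 50 min at room temperature, dark | Medium: Tris pH 8 with BME, BSA, NP40 and catalase | Also added: 25 nM SUMO1 FRET substrate | Compound: 10 µM single point, 0.5% DMSO | Measured by: FRET fluorescence in CFP and YFP emission channels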
H9c2 protect = protects H9c2 cardiomyocytes from peroxide injury. actives 0.63% (n = 360,000). protection from H2O2 cell death, % at 20 µM. H2O2 injury protection, ATPLite, 2 h. AID 588492;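 active = compounds giving at least 50% protection of heart cells from peroxide-induced death in the single-dose screen, raw or plate-pattern-corrected value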
hiPSC survival = enhancers of human iPSC single-cell survival; hiPSC single-cell survival, ATPlite luminescence; 100% = ROCK inhibitor wells, 0% = DMSO; survival enhancement, % at 20 µM; actives 0.044% (n = 360,000); AID 602274; in the data active = survival enhancement above about 18%;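 also: cells exposed to compounds for 16 hours before the ATP read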
GRIN3A LBD mod = modulates the human NR3A ligand-binding domain. NR3A LBD differential scanning fluorimetry, Tm shift; 0% = protein alone, 100% = glycine-bound protein. actives 2.5% (n = 340,000). Tm shift relative to glycine control, % at 25 µM. AID 1259313;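 active = melting temperature shift of at least 10% of the positive control shift, at one fixed dose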
Arr AP2 block = blocks beta-arrestin peptide binding to AP2 adaptin | FITC-arrestin peptide / GST-AP2 beads, flow cytometry; AP2 beta2 appendage carries R879A mutation | inhibition, % at 10 µM | actives 0.31% (n = 340,000);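 active = inhibition above a set limit, near 3 SD of compounds lacking own fluorescence, cut at about 54% in these data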
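System: GST-AP2 R879A glutathione beads. Medium: PBS with 0.05% Tween 20 and 0.1% BSA. Also added: FITC-arrestin peptide, 50 nM. Incubation: 12 min plus 1 h, RT. Measured by: high-throughput flow cytometry of beads, ex 488, em 535 nm. Evaluation: percent drop in bead-associated FITC signal.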
Arr AP2 CP1 = blocks beta-arrestin peptide binding to human AP2; inhibition, % at 10 µM; shares compounds with Arr AP2 block; actives 2% (n = 1,300); AID 504908; GST-AP2 beads, FITC arrestin peptide binding, flow cytometry; GST-fused beta2-adaptin appendage, R879A mutant;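 active = inhibition above a set limit, roughly 3 SD of non-fluorescent compound noise, cut at about 38% in these data; inactive = inhibition at or below that limit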;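 also: loss of bead fluorescence from 50 nM FITC arrestin peptide bound to appendage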
GST-FITC bead = counter-screen for beta-arrestin AP2 inhibitors: GST-GSH bead binding. shares compounds with Arr AP2 block. GST-fluorescein binding to GSH beads, fluorescence. inhibition, % at 10 µM. actives 2% (n = 1,300);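 active = inhibition above 50%, about 3 SD of the inhibition seen with non-fluorescent compounds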;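 also: fluorescein maleimide labelled GST captured on 4 micron glutathione beads; higher means more loss of bead fluorescence from quenching or blocked binding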
Each line names hits and unclear results; the compound was inactive in the other large screens (follow-up assays come after a bar, where shown). In the library only some 4% were active in any assay of this set; here they are far more common.

COc1ccc(-c2csc(NC(=O)c3ccc(OCC(=O)N4CCOCC4)c(OC)c3)n2)cc1OC	H9c2 protect 81
CCC(NC(=O)CCc1ccccc1)c1ccccc1 (centres undefined)	Arr AP2 block 61.5 | Arr AP2 CP1 inactive | GST-FITC bead inactive
COC(=O)c1cccc(Cn2c(Cl)c(/C=N/NC(=O)c3ccco3)sc2=O)c1	Arr AP2 block 56.6 | Arr AP2 CP1 inactive | GST-FITC bead inactive
COc1ccc2nc(SCC(N)=O)cc(C)c2c1	none
O=C(Nc1cccc(C(F)(F)F)c1)Nc1nnc([C@@H]2C[C@H](O)[C@@H](CO)O2)s1	none (no result: GRIN3A LBD mod, Arr AP2 block)
CC1CCN(c2ccc3c(c2)S(=O)(=O)c2cccc(C(=O)NC[C@@H]4CCCO4)c2C3=O)CC1	none
Cc1ccc(SCc2c(C(=O)N/N=C/c3ccc4c(c3)OCO4)nnn2-c2nonc2N)cc1	GRIN3A LBD mod 31
O=C(Nc1cccnc1)c1cnn2c(C(F)F)cc(C3CC3)nc12	none
O=C1N/C(=C/c2cccn2-c2ccc(F)cc2)C(=O)N1Cc1ccccc1F	Arr AP2 block 105.2 | Arr AP2 CP1 inactive | GST-FITC bead inactive
Cc1ccc(SCc2c(C(=O)N/N=C/c3ccoc3)nnn2-c2nonc2N)cc1	GRIN3A LBD mod 12
CNC(=O)c1cc(S(=O)(=O)N2CC(C)OC(C)C2)ccc1N1CCCCC1 (centres undefined)	none | Arr AP2 CP1 inactive | GST-FITC bead inactive
COc1ccccc1C(=O)COC(=O)Cn1[nH]c(=O)c2ccccc2c1=O	H9c2 protect 52.6
COc1ccc(-c2nc3ccccc3s2)cc1	GRIN3A LBD mod 39.6 (no result: Arr AP2 block)
O=C(NCc1cccnc1)c1cc(C2CCCN(C(=O)c3cccc(O)c3)C2)on1 (centres undefined)	none (no result: GRIN3A LBD mod, Arr AP2 block)
CC1(C(=O)NS(=O)(=O)c2ccc(C#N)cc2)CCN1C(=O)Cc1cc(F)ccc1F (centres undefined)	none (no result: GRIN3A LBD mod, Arr AP2 block)
COc1cccc(CN(C)CC(=O)Nc2cc3oc4ccccc4c3cc2OC)c1	none | Arr AP2 CP1 inactive | GST-FITC bead inactive
O=C(c1cc(C2CC2)nn1-c1ccccc1)N1CCN(S(=O)(=O)c2ccccc2F)CC1	none (no result: GRIN3A LBD mod, Arr AP2 block)
CCCS(=O)(=O)NC(=O)C1(C)CCN(C(=O)c2c(-c3ccccc3)noc2C)C1 (centres undefined)	none (no result: GRIN3A LBD mod, Arr AP2 block)
CN(C)c1ccc(S(=O)(=O)N2CCCCC2)cc1NC(=O)CN1C(=O)NC2(CCCC2)C1=O	Arr AP2 block 54.4 | Arr AP2 CP1 inactive | GST-FITC bead inactive
CCOC(=O)c1c(C)[nH]c(C(=O)CN2C(=O)C(=O)N(CC(C)C)C2=O)c1C	Arr AP2 block 56 | Arr AP2 CP1 inactive | GST-FITC bead inactive
Cc1cccc(Cc2c(C)nc3c(C(=O)NCc4ccco4)cnn3c2C)c1	hiPSC survival 19
N#Cc1cccc(C(c2nnnn2C2CCCC2)N2CCC(Cc3ccccc3)CC2)c1 (centres undefined)	Arr AP2 block 69.2 | Arr AP2 CP1 inactive | GST-FITC bead inactive
CC(C(=O)Nc1ccc2c(c1)OCO2)c1ccc([N+](=O)[O-])cc1 (centres undefined)	Arr AP2 block 64.6 | Arr AP2 CP1 inactive | GST-FITC bead inactive
COc1ccc(-c2nn(-c3ccccc3)cc2/C=N/NC(=O)c2ccc(Br)o2)cc1	none
C=CCNc1nc(Nc2ccc([N+](=O)[O-])cc2)nc(N2CCCC2)n1	none
Cc1ccc(CN(C(=O)c2ccccc2C)C2CCS(=O)(=O)C2)o1 (centres undefined)	Arr AP2 block 56.1 | Arr AP2 CP1 inactive | GST-FITC bead inactive
COc1ccc(OC)c(S(=O)(=O)N/N=C(/C)c2c[nH]c3ccccc23)c1	GRIN3A LBD mod 25
Cc1ccc(S(=O)(=O)N2CCOC23CCN(S(=O)(=O)c2cccs2)CC3)cc1	GRIN3A LBD mod 12.2
CN(C)S(=O)(=O)c1ccc(NC(=O)C2CCCN(C(=O)c3ccc(Cl)cc3)C2)cc1 (centres undefined)	Arr AP2 block 56.0 | Arr AP2 CP1 inactive | GST-FITC bead inactive
COc1ccc(-n2c(SCC(=O)O)nc3sc4c(c3c2=O)CCCC4)cc1	Arr AP2 block 59 | Arr AP2 CP1 inactive | GST-FITC bead inactive
Cc1cc2nc(-c3ccc(NC(=O)C(C)C)cc3)oc2cc1C	Arr AP2 block 59.8 | Arr AP2 CP1 inactive | GST-FITC bead inactive
C[C@H](CO)N1C[C@H](C)[C@@H](CN(C)C(=O)Nc2ccccc2)Oc2ccc(NC(=O)Nc3ccc4c(c3)OCO4)cc2C1=O	none
COCCNc1nc(-c2ccccc2CO)c2sc(-c3ccccc3)cc2n1	none (no result: GRIN3A LBD mod, Arr AP2 block)
CCCCN1C(=O)C(CC(=O)NCCN2CCOCC2)CC(C(=O)N(C)C)=C1C (centres undefined)	none (no result: GRIN3A LBD mod, Arr AP2 block)
CCOc1cc(/C=C(\C#N)C(=O)Nc2ccc(S(N)(=O)=O)cc2)ccc1OCCN1CCOCC1	H9c2 protect 56
Cc1cc(C)cc(NC(=O)CSc2nc3nc(C)cc(C)n3n2)c1	Arr AP2 block 67.6 | Arr AP2 CP1 inactive | GST-FITC bead inactive
O=C(N/N=C/c1ccccc1O)c1ccncc1	H9c2 protect 59, GRIN3A LBD mod 21
CC(=O)Oc1ccccc1/C=C/c1nc2ccccc2c(=O)o1	none
Clc1nc2sccn2c1/C=N/n1cnc2ccccc21	H9c2 protect 66
O=C1C=CN(C2OC(CO)C(O)C2O)C(=O)C1 (centres undefined)	none (no result: GRIN3A LBD mod, Arr AP2 block)
O=C(Nc1ccc2c(c1)CCC2)c1ccccc1Br	none
Cc1onc(-c2c(Cl)cccc2Cl)c1C(=O)NC(=S)Nc1sc2c(c1C(N)=O)CCC(C)C2 (centres undefined)	GRIN3A LBD mod 30 (no result: Arr AP2 block)
O=C(c1ccoc1)N1CCC2(CC1)Oc1ccc(F)cc1C(=O)C21CC(c2ccccc2)=NO1 (centres undefined)	none
COC(=O)C1=C(NC(=O)COc2ccc(Cl)cc2Cl)CCS1	GRIN3A LBD mod 15, Arr AP2 block 67 | Arr AP2 CP1 inactive | GST-FITC bead inactive
COc1cc(/C=C/C(=O)O)ccc1OS(=O)(=O)c1cc(Br)ccc1C	Arr AP2 block 55.9 | Arr AP2 CP1 inactive | GST-FITC bead inactive
Cc1ccc(NC(=O)c2ccc(CSc3nnc(-c4ccncc4)n3C)cc2)cc1	Arr AP2 block 85.1 | Arr AP2 CP1 inactive | GST-FITC bead inactive
O=C(NC(c1cccnc1)C(F)(F)F)c1cc(COc2ccc3c(c2)CCCC3)on1 (centres undefined)	none
Brc1ccc2cccnc2c1	none
O=[N+]([O-])c1cc(S(=O)(=O)N2CCCC2)ccc1N/N=C/c1cccnc1	Arr AP2 block 70 | Arr AP2 CP1 inactive | GST-FITC bead inactive
Cc1c(C(=O)NCc2ccc3c(c2)OCCO3)sc(=O)n1Cc1cccc(C(F)(F)F)c1	none (no result: GRIN3A LBD mod, Arr AP2 block)
Cc1ccc2ccc(C(Nc3ccccc3)c3ccccc3)c(O)c2n1 (centres undefined)	none (no result: FAS-TE inh, H9c2 protect, hiPSC survival, GRIN3A LBD mod, Arr AP2 block)
CSC1=NSC2=NC(=O)/C(=C/c3coc4ccccc4c3=O)C(=N)N12	GRIN3A LBD mod 11
COc1ccccc1CC(=O)Nc1nc(-c2ccc(F)c(F)c2)cs1	none
CN(Cc1ccc(Cl)cc1)C(CCc1ccccc1)C(=O)NC1CCCCC1 (centres undefined)	none (no result: GRIN3A LBD mod, Arr AP2 block)

Screening data: PubChem BioAssay, several laboratories
